Measured values: publication PMC4066402 (Genes & Development, 2014)
Positions count from the first letter of the chain named.

Columns and labels:
[1] = target: T1, BODIPY-FL-N(Cys)-Spt5-(801–898) (S. pombe) (UniProt O13936); test: fluorescence polarisation
T1 sequence (O13936 801-898, looked up): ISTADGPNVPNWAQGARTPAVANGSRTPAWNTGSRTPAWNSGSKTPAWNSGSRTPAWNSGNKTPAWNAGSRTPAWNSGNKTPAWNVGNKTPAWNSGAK

Pce1 G276R = target: T2, Pce1 G276R (Schizosaccharomyces pombe, UniProt P40997, G276R); test: Fluorescence polarization binding of Spt5 CTD-; parameters: species or system S. pombe
T2 sequence (P40997 1-402 G276R): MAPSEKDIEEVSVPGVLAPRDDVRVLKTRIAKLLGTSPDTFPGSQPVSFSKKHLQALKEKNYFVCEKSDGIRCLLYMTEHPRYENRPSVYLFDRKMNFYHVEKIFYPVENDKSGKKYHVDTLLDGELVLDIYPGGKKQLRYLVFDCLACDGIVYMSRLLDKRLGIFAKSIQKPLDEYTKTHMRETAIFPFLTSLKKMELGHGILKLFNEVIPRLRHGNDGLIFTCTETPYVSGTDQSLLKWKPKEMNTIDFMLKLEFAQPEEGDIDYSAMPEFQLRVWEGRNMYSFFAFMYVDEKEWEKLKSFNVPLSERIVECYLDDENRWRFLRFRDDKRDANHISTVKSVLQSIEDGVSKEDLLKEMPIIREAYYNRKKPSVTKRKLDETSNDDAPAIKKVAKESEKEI
Method in brief: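 Tag-free Pce1–GMP (His6Smt3 fusion made in E. coli, Ulp1-cleaved, gel-filtered, then guanylylated with 1 mM GTP/5 mM MgCl2 for 30 min on ice) was titrated against BODIPY-FL-N(Cys)-Spt5-(801–898) in 20 mM Tris-HCl, 4 mM DTT. Incubation was 15 min on ice. Read-out was polarization at ex 485/em 538 nm. Kd came from single-site fits, using a receptor-depletion model where half-saturation approached the ligand concentration.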

Pce1 [2] = target: T3, Pce1 (Schizosaccharomyces pombe, UniProt P40997); test: Competition between labeled and unlabeled Spt5 CTD-; assay type: binding, S. pombe; conditions: 1 μM Pce1 preincubated with untagged Spt5 CTD-(801–898) 15 min on ice, then 0.3 μM BODIPY-FL-Spt5 CTD-(801–898); pH 8.0; three independent experiments ± SEM
T3 sequence (P40997 1-402): T2 sequence (P40997 1-402 G276R) with R276G

Pce1 [3] = conditions: His tag affinity chromatography assay; ref Pei and Shuman 2002; cited from earlier work

B1: Schizosaccharomyces pombe RNA guanylyltransferase (GTase) Pce1, wild type, as the covalent Pce1–GMP intermediate (enzyme)
chain: SMAPSEKDIEEVSVPGVLAPRDDVRVLKTRIAKLLGTSPDTFPGSQPVSFSKKHLQALKEKNYFVCEKSDGIRCLLYMTEHPRYENRPSVYLFDRKMNFYHVEKIFYPVENDKSGKKYHVDTLLDGELVLDIYPGGKKQLRYLVFDCLACDGIVYMSRLLDKRLGIFAKSIQKPLDEYTKTHMRETAIFPFLTSLKKMELGHGILKLFNEVIPRLRHGNDGLIFTCTETPYVSGTDQSLLKWKPKEMNTIDFMLKLEFAQPEEGDIDYSAMPEFQLGVWEGRNMYSFFAFMYVDEKEWEKLKSFNVPLSERIVECYLDDENRWRFLRFRDDKRDANHISTVKSVLQSIEDGVSKEDLLKEMPIIREAYYNRKKPSVTKRKLDETSNDDAPAIKKVAKESEKEI
modifications: Lys67 covalently guanylylated (lysyl-Nζ-GMP)
In the case of B1, the Kd [1] is reported as 1.19 µM.

B2: Pce1-G276R (enzyme)
chain: B1 chain with G277R
modifications: guanylylated in vitro (Pce1–GMP)
Molecule B2 has a Kd [1] of 28.8 µM.

B3: BODIPY-FL-Spt5 CTD-(801–898): N(Cys)-Spt5-(801–898) labeled with BODIPY-FL at the N terminus via maleimide chemistry (protein, UniProt O13936 801-898, looked up, fragment)
chain: T1 sequence (O13936 801-898, looked up)
modifications: N-terminal Cys, BODIPY-FL label
With B3 the “decrement in binding affinity” value (Pce1 G276R; Pce1-G276R vs wild-type Pce1) was 24 fold and the Kd (Pce1 G276R; Pce1 G276R, 300 nM labeled ligand, pH 8.0, 50 mM NaCl, read at 23°C, triplicate) was 28.8 ± 4.3 µM.

B4: Spt5-(801–898): purified recombinant Spt5-(801–898), composed of 10 nonamer repeats (protein, UniProt O13936 801-898, looked up, fragment)
chain: T1 sequence (O13936 801-898, looked up)
For B4, the Ki (Pce1 [2]) was 0.61 ± 0.2 µM.

B5: Spt5 CTD composed of 10 nonamer repeats: Spt5 CTD composed of 10 nonamer repeats (protein, UniProt O13936 801-898, looked up, fragment)
chain: T1 sequence (O13936 801-898, looked up)
For B5, the “Pce1 binding to Spt5 CTD, dependence on number of nonamer repeats” value (Pce1 [3]) is listed as “bound well”.
